Data set [1] has as its system MS2 coat protein. In words: apparent Kd, MS2 coat protein; higher = weaker binding; RNA-MaP array; tryptophan 2.4 mM where present. A digest of the protocol:
(§1)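 The apparent Kd is reported as the median of filtered per-cluster binding-curve fits. To get these curves, designs transcribed by stalled E. coli RNA polymerase on Illumina sequencing-chip clusters were titrated with SNAP-549-labelled MS2 coat protein from 0.7 or 1.5 nM, doubling to 3 µM. Titrations were run without and then with constant ligand in 100 mM Tris-HCl pH 7.5, 80 mM KCl, 4 mM MgCl2, BSA, DTT, yeast tRNA and Tween-20, and green signal was normalised to red-channel RNA signal and control-cluster median Fmax.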

Data set [2] relates to MS2 coat protein. In words: apparent Kd, MS2 coat protein; higher = weaker binding; RNA-MaP array; theophylline 2 mM where present. A digest of the protocol: as §1
The mark [3] stands for this setting: designed as: OFF switch for tryptophan, no ligand.
The mark [4] stands for this setting: ligand present: tryptophan, designed as: OFF switch for tryptophan.
Setting [5] is: designed as: ON switch for tryptophan, no ligand.
Setting [6] is: ligand present: tryptophan, designed as: ON switch for tryptophan.
[7] abbreviates: designed as: OFF switch for theophylline, no ligand.
Where [8] appears, read: ligand present: theophylline, designed as: OFF switch for theophylline.
Where [9] appears, read: designed as: ON switch for theophylline, no ligand.
The mark [10] stands for this setting: ligand present: theophylline, designed as: ON switch for theophylline.

The record followed here is the EternaBench riboswitch data.

For “CUCAUCCACGCGGCCGCCACUAUUUUUAGGUGUGGGUGUGACGUAUUACAUGAGGAUCACCCAUGUAGGACCGGGCGUGGAUGAG”, the “apparent Kd” value in data set [1] (setting [3]) came out at 0.385 µM; in data set [1] (setting [4]) it was 0.485 µM.

“AGUUAUUCGAACAUGGUUGACGAGUGGCAACGAGGACCGGUACGGCCGCCACUCGAAUAAACAUGAGGAUCACCCAUGUACAAAU”: the results for the “apparent Kd” value in data set [1] (setting [5]) and in data set [1] (setting [6]) were 0.342 µM and 0.287 µM, respectively.

For “AUUGUCGUGUCGGCCGCCACUGUCAUGGUUUUCGUGGAAAACAUGAGGAUCACCCAUGUAAUUGACAGGACCGGGACAUGGCGGC”, the results for the “apparent Kd” value in data set [1] (setting [3]) and in data set [1] (setting [4]) were 0.00929 µM and 0.0104 µM, respectively.

On to “UAUAUAUAUAGUGAUACCAGCAGAGAAAACGUUUAUCCUAACAUGAGGAUCACCCAUGUAUGCCCUUGGCAGCGUUAUAUAUAUA”, for which the “apparent Kd” value came to 0.024 µM in data set [2] (setting [7]) and 0.0324 µM in data set [2] (setting [8]).

Turning to “UCGUUUUAGUCGGCCGCCACUGUAUGCAUGUUUAACAUGAGGAUCACCCAUGUCCCGUUCUAUUUCAGGACCGGGACGUAAUCGA”, the results for the “apparent Kd” value in data set [1] (setting [5]) and in data set [1] (setting [6]) were 0.525 µM and 0.344 µM, respectively.

As for “AGCGAUAUGCAUGAUACCAGCUACAUGAGGAUCACCCAUGUACGUCAGUAAUGACUGUGUAGCCCUUGGCAGCAUAGAGCAUGUA”, the “apparent Kd” value in data set [2] (setting [7]) was 0.0255 µM; in data set [2] (setting [8]), 0.033 µM.

Turning to “AAUUUGUCGGGUGAUACCAGCCUCGGCGCAUCUCGCGCUGAACAUGAGGAUCACCCAUGUGGCCCUUGGCAGCACAUGACAAAUC”, the “apparent Kd” value in data set [2] (setting [9]) is 0.554 µM; in data set [2] (setting [10]), 0.0373 µM.

As to “GAGUAGAGGACGGCCGCCACUGAACAUGAGGAUCACCCAUGUCGUGAUCCGUUACCUAAAGAAGAUAGGACCGGGUCAUGUACUC”, the “apparent Kd” value in data set [1] (setting [3]) worked out at 0.0273 µM; in data set [1] (setting [4]), 0.0287 µM.

As for “GAUCUGUCGGGUGAUACCAGCCUCGGCGCGUCUCGCGCUGAACAUGAGGAUCACCCAUGUGGCCCUUGGCAGCACAUGACAAAUC”, the “apparent Kd” value in data set [2] (setting [9]) was 0.574 µM; in data set [2] (setting [10]), 0.0442 µM.

As for “GCGUGGUCUGCGGCCGCCACUCAAGGAGCUACAUAGCUCCUAGACAUGAGGAUCACCCAUGUCGCGAGGACCGGGUAGAUUCUCC”, the “apparent Kd” value in data set [1] (setting [5]) was determined as 0.096 µM; in data set [1] (setting [6]), 0.0308 µM.

Consider “GGGUAUGAUCCGGAUACCAGCGAACAUGAGGAUCACCCAUGUGACCUAAGAUAGGCUAAACGCCCUUGGCAGCCGAGAUUGCGUU”, for which the “apparent Kd” value is 0.0484 µM in data set [2] (setting [9]) and 0.0315 µM in data set [2] (setting [10]).

For the sequence “UAUAUAUAUAGGGAUACCAGCAGAGAAAACGUUUAUCCUAACAUGAGGAUCACCCAUGUAUGCCCUUGGCAGCUUUAUAUAUAUA”, the “apparent Kd” value in data set [2] (setting [7]) was 0.0229 µM; in data set [2] (setting [8]) it was 0.0312 µM.

“GCUAGGUCAUCGGCCGCCACUAUUAGUGGUUCGAACAUGAGGAUCACCCAUGUGCCACAUGCGCAUAGGACCGGGAUGACCUAGC”: the results for the “apparent Kd” value in data set [1] (setting [5]) and in data set [1] (setting [6]) were 0.0127 µM and 0.00942 µM, respectively.

Regarding “ACAUUAGCCACGGCCGCCACUGCCUUAUGAUUAUAAGGAUUAAUGAACAUGAGGAUCACCCAUGUCAGGACCGGGUGCCUACCAU”, the figures for the “apparent Kd” value in data set [1] (setting [5]) and in data set [1] (setting [6]) were 0.022 µM and 0.0207 µM, respectively.

In the case of “GGUUACUCUACGGCCGCCACUGAUAAAUAAUAAACCUGUACAUAAACAUGAGGAUCACCCAUGUACAGGACCGGGUAGUGUAACC”, the “apparent Kd” value in data set [1] (setting [5]) stood at 0.0328 µM; in data set [1] (setting [6]), 0.0241 µM.

For “GGAGUAGAUGCGGCCGCCACUUUCUCAAGACACUACAUGAGGAUCACCCAUGUCCAUUCUACACUAAGGACCGGGCAUCCCAUGG”, the “apparent Kd” value in data set [1] (setting [5]) stood at 0.0543 µM; in data set [1] (setting [6]) it was 0.0395 µM.

“UUCGUAUUGUCGGCCGCCACUGCAACAUGAGGAUCACCCAUGUAAGAAUGGUUGUAAAUAUAUUACAGGACCGGGACAAUAGUAA”: the “apparent Kd” value in data set [1] (setting [3]) was determined as 0.0176 µM; in data set [1] (setting [4]), 0.0516 µM.

Regarding “UUUGAUAUGACAGAUACCAGCGUGUUGUUGAACAUGAGGAUCACCCAUGUAGUGAUCAAGCGCCCUUGGCAGCUGGUGUGUUAGG”, the “apparent Kd” value in data set [2] (setting [9]) was determined as 0.125 µM; in data set [2] (setting [10]), 0.0827 µM.

On to “AACAUGAGGAUCACCCAUGUCCCAUGUGAACGAGGACCGGUACGGCCGCCACUCGACUGAGGCGGCACAUGAGGAUCACCCACAU”, for which the figures for the “apparent Kd” value in data set [1] (setting [5]) and in data set [1] (setting [6]) were 0.17 µM and 0.314 µM, respectively.

For the sequence “GAGGAUCAAGUAGAUACCAGCACAUGAGGAUCACCCAUGUAAUGGUGUCCCUCAAGAACGUGCCCUUGGCAGCUACUAUCAAAAU”, the “apparent Kd” value in data set [2] (setting [7]) and in data set [2] (setting [8]) was 0.0163 µM in each case.

On to “AUUCAUAAUUGGGUAAAUGGAUAGAGUGAUACCAGUCAUAUACAUGACCCUUGGCAGCACAAGGACAUGAGGAUCACCCAUGUCA”, for which the figures for the “apparent Kd” value in data set [2] (setting [9]) and in data set [2] (setting [10]) were 0.0242 µM and 0.0163 µM, respectively.

Regarding “AGCAUGUUAGCAGAUACCAGACGUUUUAUGAUCCAUGUAACAUGAGGAUCACCCAUGUAAGUCCCUUGGCAGCUGAAAUAAUGCA”, the “apparent Kd” value in data set [2] (setting [9]) came out at 0.155 µM; in data set [2] (setting [10]), 0.301 µM.

For the sequence “AUCGUACCUGGUGAUACCAGCAAGUGAUUAUAACAUGAGGAUCACCCAUGUAAUCAGUGAUGCCCUUGGCAGCAUAAUCGGUACA”, the figures for the “apparent Kd” value in data set [2] (setting [9]) and in data set [2] (setting [10]) were 0.0263 µM and 0.0213 µM, respectively.
